Screens from PubChem BioAssay.
Most compounds without a hit are left out; they make up all but 2.7% or so of the library.
SIAE inh – inhibitors of human sialic acid acetylesterase SIAE; SIAE FP-Rh probe binding, fluorescence polarization; hit rate 0.69% among 370,000; inhibition, % at 9.66 µM; Q9HAT2;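 active means inhibition above a cutoff: mean of compounds within the control limits plus 3 SD of those, cut at about 17% in these data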
HTRA1 inhibitor – blocks human HTRA1 serine peptidase. recombinant HTRA1, FP-rhodamine activity-based probe, fluorescence polarization. inhibition, % at 5.96 µM. hit rate 0.5% among 340,000. AID 504803; in the data active means inhibition above about 36%
Target sequence (Q92743 whole entry, looked up): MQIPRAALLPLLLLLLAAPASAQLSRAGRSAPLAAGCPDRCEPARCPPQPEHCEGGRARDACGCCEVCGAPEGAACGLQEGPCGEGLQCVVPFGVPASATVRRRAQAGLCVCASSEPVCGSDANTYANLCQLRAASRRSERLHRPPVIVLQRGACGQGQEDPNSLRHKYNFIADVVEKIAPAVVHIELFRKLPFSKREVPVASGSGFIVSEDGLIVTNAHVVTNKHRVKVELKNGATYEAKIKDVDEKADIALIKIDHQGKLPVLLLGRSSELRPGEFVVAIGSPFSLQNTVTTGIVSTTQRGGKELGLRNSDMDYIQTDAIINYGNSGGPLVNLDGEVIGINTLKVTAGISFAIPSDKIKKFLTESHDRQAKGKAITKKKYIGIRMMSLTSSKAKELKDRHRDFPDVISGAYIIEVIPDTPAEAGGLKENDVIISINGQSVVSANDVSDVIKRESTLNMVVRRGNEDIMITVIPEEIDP
mABHD4 FP – ABHD4 (mouse) inhibition, primary FP screen; inhibition, % at 8.92 µM; Q8VD66; AID 720543; hit rate 0.54% among 370,000; purified mABHD4, FP-Rh probe fluorescence polarization;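 active means inhibition exceeding the mean over every tested compound plus 3 SD, cut at about 30% in these data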
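Doses – 8.92 µM, single dose · Material – wild-type mouse ABHD4 protein · Replication – single well per compound (singlicate) · Measure – percent inhibition of probe binding, normalized to plate controls · Schedule – 45 min compound pre-incubation plus 60 min probe step, 25 °C · Detection – fluorescence polarization with parallel and perpendicular emission, 525/598 nm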
TCR CD3 inh – human TCR-CD3 binding inhibition. TAMRA-labeled TCR probe fluorescence, biochemical. inhibition, % at 9.4 µM. hit rate 0.37% among 360,000. AID 651800;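 further: recombinant mutant TCR 2C K166C tagged with TAMRA read by polarization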
PRMT1 FP inh – blocks human protein arginine methyltransferase 1. Q99873. recombinant PRMT1, activity-based probe fluorescence polarization. inhibition, % at 2.79 µM. hit rate 1.3% among 370,000. AID 652257;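 active means inhibition above about 21% made by adding two undisclosed values, limit read from the data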
BSA TAMRA ctr – counter-screen for TCR-CD3 interaction inhibitors: BSA probe. shares compounds with TCR CD3 inh. TAMRA-labeled BSA probe fluorescence counterscreen. inhibition, % at 9.4 µM. hit rate 10% among 1,200. AID 652035; in the data active means inhibition above about 23%
TCR-CD3 conf – TCR-CD3 interaction inhibition, confirmation. shares compounds with TCR CD3 inh. TAMRA-labeled TCR probe fluorescence binding assay. inhibition, % at 9.4 µM. hit rate 48% among 1,200. AID 652036
PRMT1 confirm – PRMT1 (human) inhibition, FP confirmation; shares compounds with PRMT1 FP inh; recombinant His-PRMT1, activity-based probe fluorescence polarization; inhibition, % at 2.79 µM; hit rate 42% among 3,300; AID 687036;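 active means mean inhibition across replicates above the hit cutoff derived for the earlier primary screen, cut at about 22% in these data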
ABHD4 confirm – ABHD4 (mouse) inhibition, FP confirmation. shares compounds with mABHD4 FP. hit rate 55% among 1,800. inhibition, % at 8.92 µM. purified mABHD4, FP-Rh probe fluorescence polarization;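 active means mean inhibition across replicates above the hit cutoff set in the primary screen, cut at about 30% in these data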
Hits are given with their value; n = inactive; x = not tested or not shown. Unless noted, no stated cut-off is given here; in the data, active means inhibition above about 19%; inactive means the rest.

SMILES | SIAE inh | HTRA1 inhibitor | mABHD4 FP | TCR CD3 inh | PRMT1 FP inh | BSA TAMRA ctr | TCR-CD3 conf | PRMT1 confirm | others
N#Cc1c(N)sc(=S)c2c1CCCCC2 | n | n | 35 | 26 | 40 | n | 26 | 36
COc1cc(C(=O)OCC(=O)N2CCC(Cc3ccccc3)CC2)cc(OC)c1OC | n | n | n | n | n | x | x | x
Cc1cc2nc3c(=O)[nH]c(=O)[nH]c3nc2c([N+](=O)[O-])c1N | n | n | n | 24 | 79 | 85 | 103 | 112
Cc1nc2ccc(N)cc2s1 | n | n | n | n | n | x | x | x
CC(=O)OCCn1c2nc(=O)[nH]c(=O)c-2nc2cc(C)c(C)cc21 | 20 | n | n | 37 | 159 | 51 | 34 | 150
COc1ccc(NC(=O)CSc2sc3c(O)cc(=O)[nH]c3c2C#N)c(OC)c1 | n | n | n | 29 | 66 | n | 20 | n
COc1cccc(C(=O)N[C@H](C(=O)N2CCC[C@H]2C(=O)NC2CCCC2)c2ccccc2)c1 | n | x | n | n | n | x | x | x
COc1ccccc1OCC(=O)N/N=C/C=C/c1ccc([N+](=O)[O-])o1 | n | n | n | 27 | 25 | n | n | n
O=C(CSc1nnc(-c2ccco2)c(-c2ccco2)n1)c1ccccc1 | n | n | 46 | 35 | 65 | n | 19 | x | ABHD4 confirm=n
CCCCCCC(=O)NC1CCCCN(C)C1=O (centres undefined) | n | x | n | n | n | x | x | x
Cc1csc(NC(=O)CSc2sc3c(O)cc(=O)[nH]c3c2C#N)n1 | n | n | n | 23 | 81 | n | n | n
CCN(CC)c1nc2c(c(=O)[nH]c(=O)n2C)n1CCCc1ccccc1 | n | n | n | n | n | x | x | x
CC(=O)c1cccc(NC(=O)CSc2ccc(-c3ccco3)nn2)c1 | n | n | n | 26 | 54 | n | n | 66
COC(=O)CC#C[C@H](C)[C@@H](NS(=O)(=O)c1ccc(C)cc1)C1CCCCC1 | n | x | n | n | n | x | x | x
COc1cc(C(=O)N2CCN(c3cccc(C(F)(F)F)c3)CC2)ccc1OCC(=O)N1CCOCC1 | n | n | n | n | n | x | x | x
CCCOc1ccc(/C=N/NC(=S)Nc2ccccc2[N+](=O)[O-])c(O)c1 | n | x | 39 | 27 | n | n | n | x | ABHD4 confirm=36
O=c1c(Cc2ccc(F)cc2)c(O)ccn1CCCn1ccnc1 | n | n | n | n | n | x | x | x
COc1ccc(CN(C2CCCC2)S(=O)(=O)c2ccc(-n3cnnn3)cc2)cc1OC | n | n | n | 82 | n | n | n | x
Cc1ccc2nc(C)cc(SCC(=O)N/N=C/c3ccco3)c2c1 | n | n | n | 19 | 52 | n | n | n
Cc1ccccc1OCC(=O)N/N=C/c1ccc([N+](=O)[O-])o1 | n | n | n | n | n | x | x | x
CCn1c(=S)sc2c(=O)n(-c3ccccc3)c(=S)[nH]c21 | n | n | n | n | n | x | x | x
O=C(N/N=C/c1sc2ccccc2c1O)c1ccccc1 | x | n | x | x | x | x | x | x
COc1ccc(CCNC(=O)C(=O)NCC2OCCN2S(=O)(=O)c2ccc(OC)cc2)cc1 (centres undefined) | n | n | n | 49 | 30 | n | n | n
Cn1c(CNc2ccc(O)cc2)nc2ccccc21 | n | n | 58 | n | 39 | x | x | n | ABHD4 confirm=n
O=C(O)c1ccc(NS(=O)(=O)c2ccc3c(c2)C2C=CCC2C(c2ccccc2F)N3)cc1 (centres undefined) | n | n | 42 | n | 47 | x | x | n | ABHD4 confirm=n
SMILES | SIAE inh | HTRA1 inhibitor | mABHD4 FP | TCR CD3 inh | PRMT1 FP inh | BSA TAMRA ctr | TCR-CD3 conf | PRMT1 confirm | others
O=C(COc1coc(CN2CCc3ccccc3C2)cc1=O)Nc1cccc([N+](=O)[O-])c1 | n | n | n | n | n | x | x | x
COc1cc2cc3c(N)c(C(=O)Nc4sc(C)c(C)c4C#N)sc3nc2cc1OC | n | n | n | 24 | 27 | n | n | n
Cc1ccccc1NC(=S)N/N=C/c1ccc(O)cc1O | n | n | 34 | 20 | n | n | n | x | ABHD4 confirm=n
COc1ccc(N(C(=O)c2ccco2)C(C(=O)NC2CCCC2)c2cccnc2)c(OC)c1 (centres undefined) | n | n | n | n | n | x | x | x
Cc1ccc(N2C(=O)/C(=C/c3ccco3)SC2=S)cc1 | n | n | n | n | n | x | x | x
O=[N+]([O-])c1ccc(O)c(/C=N/NC(=S)Nc2ccc(Cl)cc2Cl)c1 | n | n | 35 | 23 | n | n | 33 | x | ABHD4 confirm=n
Cc1cccc(-n2c(O)c(C=Nc3ccc(O)cc3)c3ccccc3c2=O)n1 | n | n | n | n | n | x | x | x
Cc1cc2cc(CNC(=O)c3ccco3)ccc2n1C | n | n | n | 31 | 36 | n | n | n
COc1ccc(C(=O)Nc2ccc(Cl)c(S(=O)(=O)Nc3ccccc3OC)c2)cc1 | n | n | n | n | n | x | x | x
COc1ccc(CN2C(=O)C(CC(=O)NC3CCCCC3)CC(C(=O)N(C(C)C)C(C)C)=C2C)cc1 (centres undefined) | n | n | n | n | n | x | x | x
O=C(CCl)Nc1ccc(C(=O)NCC2COc3ccccc3O2)cc1 (centres undefined) | n | x | n | x | n | x | x | x
COc1ccc(NC(=O)COC(=O)CNC(=O)C2CCCCC2)cc1OC | n | n | n | n | n | x | x | x
COc1cc2ccccc2cc1C(=O)NNC(=O)c1ccccc1O | n | n | n | 34 | 40 | n | 25 | n
O=C(OCC(=O)N1CCCCC1)c1cc2ccccc2cc1O | n | n | n | n | n | x | x | x
Cc1c(OC(C(=O)O)c2ccccc2)ccc2c3c(c(=O)oc12)CCC3 (centres undefined) | n | n | n | n | n | x | x | x
O=C(O)CC(C(=O)O)N1C(=O)/C(=C/c2ccc(-c3nc4ccccc4s3)o2)SC1=S (centres undefined) | n | n | 38 | 22 | 55 | n | 26 | n
O=C(N/N=C/c1ccncc1)c1cc([N+](=O)[O-])cc([N+](=O)[O-])c1O | n | n | 32 | 38 | n | n | 48 | x | ABHD4 confirm=36
O=C(CCCCCNC(=O)c1ccccc1Cl)N/N=C/c1ccco1 | n | n | n | n | n | x | x | x
Oc1c(C=Nc2cccc3cccnc23)sc2ccccc12 | n | x | n | 29 | 31 | 60 | 28 | 32
COc1ccc(OC)c(NC(=O)COC(=O)/C=C/c2ccccc2Cl)c1 | n | n | n | n | n | x | x | x
COC1=C[C@H](C(=O)NCc2ccc(Br)cc2)C(C)C(c2ccccc2)CC1=O (some centres undefined) | n | x | n | x | n | x | x | x
CCOc1ccc(S(=O)(=O)N(C)CC(=O)NCc2ccco2)cc1 | n | n | n | n | n | x | x | x
CCN(CC)c1ccc2nc3ccc(N)cc3[n+](-c3ccccc3)c2c1 | n | n | n | 124 | 26 | 121 | 97 | n
